This is a sample that favours compounds with a hit; in the whole collection about 1.7% have one here.
MLLE-PAM2 inh: inhibitors of PABP1 MLLE–PAM2 peptide binding, primary screen, biochemical, fluorescence polarization, FITC-PAM2, GST-MLLE; Polyadenylate-binding protein 1 (Homo sapiens), P11940; inhibition, % at 20 µM; 360,000 tested, 0.36% active; AID 588489, 2011; in the data active = inhibition above about 35%, passing the limit was not always enough;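 note: plate controls were DMSO wells with GST-MLLE for no effect and wells lacking GST-MLLE protein for full effect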
MT1-MMP act inh: blockers of MT1-MMP proenzyme processing, primary screen, HT1080 RFP-PRO-GFP cells, GFP/RFP fluorescence; GFP/RFP ratio change, % at 20 µM; AID 651647, 2012; 360,000 tested, 0.061% active; GFP/RFP ratio fluorescence, overnight; percent of plate control window, DMSO zero;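 active = GFP/RFP ratio change of at least 30% with cell ATP level not reduced by more than half and red fluorescence within 50% of control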
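Assay system: HT1080 RFP-PRO-GFP cells | Dosing: 20 µM single dose, 1% DMSO | Incubation: Cells overnight before dosing, compound overnight, 37 °C, 5% CO2 | Evaluation: GFP/RFP fluorescence ratio | Control set: DMSO-only wells and HT1080 RFP-L50D-GFP cell wells as references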
SKN-1 inh: suppressors of acrylamide-induced Pgst-4::GFP reporter in worms, primary screen, SKN-1 inhibitor project, whole organism, uHTS, GFP/RFP fluorescence ratio, strain VP596; C. elegans VP596 Pgst-4::GFP/RFP ratio, 24 h; inhibition, % at 21.8 µM; 360,000 tested, 0.49% active;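 active = interference check ratio from 0.5 to 1.5 plus GFP to RFP signal ratio inhibition reaching or exceeding a fixed threshold, cut at about 30% in these data, passing the limit was not always enough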
eIF4H inh: human eIF4H binding inhibitors, primary screen, translation initiation inhibitor project, biochemical, uHTS, fluorescence polarization; Eukaryotic translation initiation factor 4H (Homo sapiens), Q15056; eIF4H fluorescence polarization binding assay; inhibition, % at 35 µM; 290,000 tested, 0.94% active; AID 2012, 2009;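 note: calls also rest on retests at 20 µM and on dose response follow-up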
PABP polyA inh: PABP poly(A) RNA binding inhibitors, primary screen, biochemical, fluorescence polarization, uHTS. inhibition, % at 35 µM. 290,000 tested, 1% active. AID 2014, 2009;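 note: calls also rest on retests at 20 µM and on dose response follow-up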
An asterisk follows results filed as active. Unless noted, the rule behind the calls is not given here.

What do the screens show for `C[C@@H]1COC(=O)[C@H](CC(=O)OC(C)(C)C)C/C=C\C[C@@H](CC(=O)N[C@H](CO)Cc2ccccc2)C(=O)N1`?
MLLE-PAM2 inh: 8; MT1-MMP act inh: -1; SKN-1 inh: -5

Results for CCNc1nc2c(cnn2C)c(=O)[nH]1 ?
MLLE-PAM2 inh: -7; MT1-MMP act inh: -4; SKN-1 inh: -19

What do the screens show for `O=C(/C=C/c1ccco1)NC(=S)Nc1cc(C(F)(F)F)ccc1N1CCOCC1`?
MLLE-PAM2 inh: -4; MT1-MMP act inh: -9; SKN-1 inh: 10; eIF4H inh: 79; PABP polyA inh: active

How did CC1C=CCC2C(=O)N(c3cccc(C(=O)Nc4ccc(Br)cc4)c3)C(=O)C12 (stereo not given) do in these assays?
MLLE-PAM2 inh: 1; MT1-MMP act inh: -3; SKN-1 inh: 11; eIF4H inh: -2; PABP polyA inh: -1

How did CCc1ccccc1NC(=O)CNC(=O)c1cccc(S(=O)(=O)N2CCN(Cc3ccccc3)CC2)c1 do in these assays?
MLLE-PAM2 inh: 5; MT1-MMP act inh: 2; SKN-1 inh: 1

How did CCCCCCCn1ccc(=N)cc1 do in these assays?
MLLE-PAM2 inh: -127; MT1-MMP act inh: -8; SKN-1 inh: 26; eIF4H inh: 0.6*; PABP polyA inh: 50*

Results for CCN1C=C(Cc2ccccc2C)C2=C(C1)C(c1ccccc1C)C(C#N)=C(N)O2 (stereo not given) ?
MLLE-PAM2 inh: -5; MT1-MMP act inh: -3; SKN-1 inh: 18; eIF4H inh: 20; PABP polyA inh: 52*

Results for O=C(Nc1nc(-c2ccc(S(=O)(=O)N3CCCCCC3)cc2)cs1)c1cccs1 ?
MLLE-PAM2 inh: 8; SKN-1 inh: 1; eIF4H inh: -6; PABP polyA inh: -2

How did O=C(N/N=C/c1cc(Br)c(Br)o1)c1ccc2c(c1)OCCO2 do in these assays?
MLLE-PAM2 inh: -52; MT1-MMP act inh: -1; SKN-1 inh: 25; eIF4H inh: 76*; PABP polyA inh: 54*

What do the screens show for `CNC[C@H]1Oc2c(NS(=O)(=O)c3ccccc3)cccc2C(=O)N([C@H](C)CO)C[C@@H]1C`?
MLLE-PAM2 inh: -17; MT1-MMP act inh: 3; SKN-1 inh: -13

What do the screens show for `CCCNC(=O)COC(=O)c1cc(-c2ccc(OC)cc2)nc2ccccc12`?
MLLE-PAM2 inh: 1; MT1-MMP act inh: 4; SKN-1 inh: 7; eIF4H inh: 0; PABP polyA inh: 51*

How did Brc1ccc(-c2nc(-c3ccccc3)no2)o1 do in these assays?
MLLE-PAM2 inh: -9; MT1-MMP act inh: -5; SKN-1 inh: 79*; eIF4H inh: -1; PABP polyA inh: 10

Results for Nc1c(-c2ccccc2)sc2ccc3ccccc3[n+]12 ?
MLLE-PAM2 inh: 39*; MT1-MMP act inh: -10; SKN-1 inh: 13; eIF4H inh: -18; PABP polyA inh: -4

How did COc1ccc(-c2cn(-c3ccc(C)cc3)c(=O)n2CC(=O)Nc2ccc(OC)cc2OC)cc1 do in these assays?
MLLE-PAM2 inh: -38; MT1-MMP act inh: 0; SKN-1 inh: 38*; eIF4H inh: 1; PABP polyA inh: 0

Results for CC(=O)c1ccc(NC(=O)CS(=O)(=O)c2cn(CC(=O)N3CCOCC3)c3ccccc23)cc1 ?
MLLE-PAM2 inh: 14; MT1-MMP act inh: 1; SKN-1 inh: 0; eIF4H inh: 1; PABP polyA inh: -4

Results for Cc1[nH]c2ccccc2c1/C=C(\C#N)C(=O)NC(C)c1ccccc1 (stereo not given) ?
MLLE-PAM2 inh: -121; MT1-MMP act inh: -20; SKN-1 inh: 14; eIF4H inh: -10; PABP polyA inh: 57*

How did O=c1[nH]c2cc3c(cc2cc1CN(Cc1nnnn1CC1CCCO1)C1CCCC1)OCO3 (stereo not given) do in these assays?
MLLE-PAM2 inh: 64*; MT1-MMP act inh: -4; SKN-1 inh: -28; eIF4H inh: 76; PABP polyA inh: 65*

Results for O=C(NCCCNC(=O)c1cnccn1)c1cccc(F)c1 ?
MLLE-PAM2 inh: -12; MT1-MMP act inh: 0; SKN-1 inh: 2; eIF4H inh: 3; PABP polyA inh: 7

How did CN(CCC(=O)c1ccccc1)CCC(=O)c1ccccc1 do in these assays?
MLLE-PAM2 inh: 44*; MT1-MMP act inh: 3; SKN-1 inh: 2; eIF4H inh: 1; PABP polyA inh: 0

Results for CN(C1CCCCC1)S(=O)(=O)c1ccc(=S)[nH]c1 ?
MLLE-PAM2 inh: 58*; MT1-MMP act inh: 1; SKN-1 inh: 16

Results for CC(C)C(c1nnnn1Cc1ccco1)N1CCN(C2CCCC2)CC1 (stereo not given) ?
MLLE-PAM2 inh: 4; MT1-MMP act inh: 2; SKN-1 inh: 51*; eIF4H inh: -5; PABP polyA inh: 4

How did COc1cccc(NC(=O)C(=O)N/N=C(\C)CC(=O)Nc2ccc(NC(C)=O)cc2)c1 do in these assays?
MLLE-PAM2 inh: -4; MT1-MMP act inh: -2; SKN-1 inh: 2; eIF4H inh: -8; PABP polyA inh: 1

Results for CC(=O)c1ccc(NC(=O)C(C)Sc2nnc3ccccn23)cc1 (stereo not given) ?
MLLE-PAM2 inh: -7; MT1-MMP act inh: 7; SKN-1 inh: 8

Results for Cc1ccc(C(=O)N2CCN(S(=O)(=O)c3ccccc3[N+](=O)[O-])C2)cc1 ?
MLLE-PAM2 inh: -3; MT1-MMP act inh: 6; SKN-1 inh: 7; eIF4H inh: -6; PABP polyA inh: 1

Results for CCc1nnc(NS(=O)(=O)c2ccc(Nc3ccc([N+](=O)[O-])c4nonc34)cc2)s1 ?
MLLE-PAM2 inh: -90; MT1-MMP act inh: 2; SKN-1 inh: 51*; eIF4H inh: 111; PABP polyA inh: 3

Results for CC(C)CC(C(=O)Oc1ccc2c3c(c(=O)oc2c1)CCC3)N1C(=O)c2ccccc2C1=O (stereo not given) ?
MLLE-PAM2 inh: 4; MT1-MMP act inh: 0; SKN-1 inh: 35*; eIF4H inh: -15; PABP polyA inh: -3

Results for CSc1ccc(S(=O)(=O)N2CCC(C(=O)Nc3ccccc3C(F)(F)F)CC2)cc1 ?
MLLE-PAM2 inh: 20; MT1-MMP act inh: -2; SKN-1 inh: 42*; eIF4H inh: -3; PABP polyA inh: 1

What do the screens show for `N#C/C(=C/c1cccn1-c1cccc(C(=O)O)c1)c1ccc(Cl)cc1`?
MLLE-PAM2 inh: 10; MT1-MMP act inh: -3; SKN-1 inh: 1; eIF4H inh: 80; PABP polyA inh: 34*

How did O=c1[nH]cccc1-c1nc2ccccc2n1Cc1cccc(F)c1 do in these assays?
MLLE-PAM2 inh: 19; MT1-MMP act inh: 2; SKN-1 inh: -18; eIF4H inh: -3; PABP polyA inh: 4

How did Cc1ccc(S(=O)(=O)C(C#N)c2nc3ccccc3nc2N2CC(C)OC(C)C2)cc1C (stereo not given) do in these assays?
MLLE-PAM2 inh: 11; MT1-MMP act inh: -8; SKN-1 inh: -6; eIF4H inh: 85*; PABP polyA inh: 90*

Bioassay records (PubChem)
